# Experimental data taken from PubChem BioAssay AID463079 (The Scripps Research Institute Molecular Screening Center, 2010).
# Screen size: about 330,000 compounds; about 2,000 (0.61%) were called active. What follows is part of a selection rich in actives, with near analogues and random picks from the rest. A number with no mark means an inactive call.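 The calls were made as follows: active = inhibition above that plate's mean sample inhibition plus 3 SD (cut at about 26% in these data); inactive = the rest.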
# Experiment: nonselective Gq signaling inhibition in CHO cells – cell-based, fluorescence, Fluo-8 calcium dye, counter-screen for OX1R antagonist project, primary screen (AID 463079);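 also: 0% = ATP-challenged DMSO wells and 100% = DMSO wells without ATP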
# Conditions: parental CHO-K1, ATP-induced calcium, Fluo-8 fluorescence; at 5.6 µM; active compounds read high
# Procedure, shortened: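 Test system: untransfected parental CHO cell line. Compound: one dose, 5.6 µM nominal. Detection: intracellular calcium via Fluo-8 no-wash fluorescent dye. Measure: % inhibition. Benchmarks: ATP-challenged DMSO wells low, unchallenged DMSO wells high.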
row,SMILES,inhibition
1,CC(C)CC(=O)N=C1SC2CS(=O)(=O)CC2N1CCc1ccccc1 (configuration not stated),-2.34%
2,Cc1ccc(S(=O)(=O)NCc2csc(C)n2)c(C)c1,-13.8%
3,Oc1ccccc1CN1CCN(C(c2ccccc2)c2ccccc2)CC1,-33.9%
4,CCOC(=O)CC1C(=O)NCCN1c1nc2c(C)cccn2c(=O)c1/C=C1\SC(=S)N(C(C)CC)C1=O (configuration not stated),54.2% (active)
5,O=C(/C=C/c1cccc([N+](=O)[O-])c1)NCCSCc1ccco1,-15.3%
6,CC1(C)C2CC[C@]3(C)C(CC=C4[C@@H]5C[C@@](C)(CO)CC[C@]5(C(=O)O)CC[C@]43C)[C@@]2(C)CC[C@@H]1O (some centres not stated),-1.46%
7,CSC1=NC2(C)CCCCC2C12C=CC(=O)C=C2 (configuration not stated),-8.36%
8,CC(=O)Nc1ccc(S(=O)(=O)NCCC(=O)N2CCN(c3ccccc3Cl)CC2)cc1,-3.47%
9,COc1cccc(OC)c1C(=O)N1CCN(Cc2cccnc2)CC1,2.69%
10,Cc1nn(C)cc1N1C(=O)c2cccc3c(N)ccc(c23)C1=O,36.8% (active)
11,N#CC1(NC(=O)COC(=O)Cc2n[nH]c(=O)c3ccccc23)CCCCC1,-1.72%
12,Cc1ccc(-c2nnn(CC(=O)N(CCO)C(C(=O)NC(C)(C)C)c3ccncc3)n2)cc1 (configuration not stated),-17.6%
13,CCN(Cc1ccncc1)C(=O)c1cccc(S(=O)(=O)N2CCOCC2)c1,-16.1%
14,CC(NC(=S)Nc1ccc(OC(F)F)cc1)c1ccc(F)cc1 (configuration not stated),14.7%
15,Cc1cccc(NC(=O)c2ccc(S(=O)(=O)N(C)c3ccccc3)cc2)n1,-10.9%
16,COc1ccccc1C(=O)C(O)c1ccccc1OC (configuration not stated),-2.08%
17,O=C(Nc1ccc(C2CC2(Cl)Cl)cc1)c1cccc([N+](=O)[O-])c1 (configuration not stated),46.7% (active)
18,COc1ccc(-c2csc(NC(=O)COC(=O)c3ccc(Br)o3)n2)cc1,-1.84%
19,Cc1nc2nc(CSc3nc4ccccc4s3)cc(=O)n2[nH]1,-18.4%

row,SMILES,inhibition
1,CC[C@]12c3[nH]c4ccc(Cl)cc4c3CCN1C(=O)[C@@H](CC(=O)NCCN1CCOCC1)C[C@@H]2C(=O)N1CCN(C(=O)C2CC2)CC1,-12.4%
2,CN(C)S(=O)(=O)N1CCN(c2ccc([N+](=O)[O-])cc2)CC1,29% (active)
3,O=C(C1CC(=O)N(c2ccc(F)cc2)C1)N1CCN(c2ccccc2)CC1 (configuration not stated),-3.64%
4,OCC[C@H]1C[C@@H](O)[C@H](O)[C@@]2(OCCc3ccccc32)O1,-2.14%
5,COc1ccc(S(=O)(=O)N(C)CC(=O)N2CCCC2)cc1,0.64%
6,COc1cc(CC(=O)NCc2cccs2)cc(OC)c1OC,-12.1%
7,CC(=O)c1c(C)[nH]c(C(=O)COC(=O)c2cccc(S(=O)(=O)N(C)c3ccccc3)c2)c1C,74.8% (active)
8,Cc1ccc(SC(=O)COc2ccc(C)c(C)c2)cc1,11.9%
9,CCc1ccc2ncc(C(=O)c3ccccc3)c(N3CCOCC3)c2c1,-4.24%
10,CCOC(=O)C1CCCN(C(=O)CSc2nnc3nc(C)cc(C)n23)C1 (configuration not stated),-13.2%
11,Cn1nccc1C(=O)NC1CCCc2c1cnn2-c1ccccc1F (configuration not stated),48.7% (active)
12,Cc1nnc(SCC(=O)N2c3ccccc3C(C)(c3ccc(Cl)cc3)CC2(C)C)s1 (configuration not stated),-18.2%
13,CCN(CC)c1ccc(/C=N/NC(=O)c2cnccn2)c(O)c1,43.5% (active)
14,CCOC1CCCCC1NS(=O)(=O)c1ccc(Cl)cc1 (configuration not stated),-18.7%
15,CC1C/C(=N/NC(=O)c2cccs2)CC(C)(C)C1 (configuration not stated),5.84%
16,COc1cc(OC)cc(C(=O)NCC(=O)OCC(=O)NC(C)CCc2ccccc2)c1 (configuration not stated),-9.76%
17,COC(=O)c1ccc(C(=O)NC2CC(C)(C)Cc3c2cnn3-c2ccc(F)cc2)nc1 (configuration not stated),-9.97%
18,O=c1c2ccccc2nc2n1C(CSc1ccc(F)cc1)CN2 (configuration not stated),-3.49%
19,COc1ccc(OC)c(C(C)NC(=S)Nc2ccc(S(=O)(=O)Nc3ncccn3)cc2)c1 (configuration not stated),3.7%

row,SMILES,inhibition
1,Cc1c(NC(=O)CSc2cccc3cccnc23)c(=O)n(-c2ccccc2)n1C,25.1% (active)
2,COCC(=O)Nc1cc(C(=O)OC)cc(C(=O)OC)c1,-1.27%
3,Cc1ccccc1OCC(=O)Nc1ccc(N2CCN(C(=O)C(C)C)CC2)c(Cl)c1,29.7% (active)
4,Cc1ccccc1NC(=S)NC(=O)Cc1ccc(Cl)cc1,2.02%
5,CCSc1nsc(NC(=O)Nc2ccccc2OC)n1,-18.1%
6,COC(=O)c1cc(Oc2ccc(S(=O)(=O)N3CCOCC3)cc2[N+](=O)[O-])cc(C(=O)OC)c1,-3.52%
7,O=c1c2ccccc2nc2n1C(CSCc1ccccc1)CS2 (configuration not stated),2.02%
8,COC(=O)Cn1cc(/C=C/[N+](=O)[O-])c2ccccc21,-9.14%
9,Cc1ccc(C)c(Cn2nnc3c(=O)[nH]c(C(=O)Nc4ccc(F)cc4)nc32)c1,-8.13%
10,Cc1c(NC(=O)CSc2nnc(-c3cccnc3)n2N)c(=O)n(-c2ccccc2)n1C,-5.93%
11,O=C(CSc1ncn[nH]1)Nc1nc(-c2cccc([N+](=O)[O-])c2)cs1,29.9% (active)
12,COc1ccc(S(=O)(=O)N2CCOCC2)cc1NC(=O)COc1ccccc1,-8.66%
13,C=CCSc1nnc(NC(=O)c2ccc(NC(C)=O)cc2)s1,-14.6%
14,CC(C)CC(CCc1ccccc1)OS(N)(=O)=O (configuration not stated),-9.01%
15,CCCCn1c(N)c(N(CCOC)C(=O)c2cccc(OCc3ccccc3)c2)c(=O)[nH]c1=O,-12.8%
16,COc1cc(C2OC(c3cc(OC)c(OC)c(OC)c3)C(C)C2C)cc(OC)c1OC (configuration not stated),-16.8%
17,Cc1cc(C)cc(OCC(=O)Nc2ccc(S(=O)(=O)Nc3ccccn3)cc2)c1,2.04%
18,CC1CCN(c2ccc(-c3ccc(NC(=O)c4ccco4)cc3)nn2)CC1,45% (active)
19,CNS(=O)(=O)c1ccc(C(=O)NCC(=O)NCCc2ccc3c(c2)OCCO3)cc1,-17.8%
